From ChEMBL document CHEMBL2311534, “Synthesis and antiplasmodial evaluation of novel (4-aminobutyloxy)quinolines” (Bioorg Med Chem Lett, 2013)

Columns and labels:
[1] = system: Plasmodium falciparum; assay: Antiplasmodial activity against erythrocyte form of chloroquine-sensitive Plasmodium falciparum D10 by parasite lactate dehydrogenase assay; assay type: functional, organism-based
Summary of the method: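 Asexual erythrocyte-stage cultures were maintained by a modified Trager–Jensen method. Samples were made as 20 mg/mL stocks in 100% DMSO and diluted in complete medium. The top test concentration was 100 µg/mL, with twofold serial dilution to 10 concentrations (lowest 0.2 µg/mL). Growth was read by parasite lactate dehydrogenase assay in triplicate on one occasion. IC50 came from full dose-response curves.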

[2] = system: Plasmodium falciparum; assay: Antiplasmodial activity against erythrocyte form of chloroquine-resistant Plasmodium falciparum Dd2 by parasite lactate dehydrogenase assay; assay type: functional, organism-based
Summary of the method: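 Continuous culture of asexual erythrocyte stages (modified Trager–Jensen); growth read by parasite lactate dehydrogenase assay (modified Makler). Samples from 20 mg/mL DMSO stock, diluted in complete medium; full dose-response, twofold serial dilutions from 100 µg/mL to 0.2 µg/mL (10 concentrations); chloroquine reference. Triplicate on one occasion; IC50 from non-linear curve fitting.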

[3] = system: Plasmodium falciparum; assay: Resistance index, ratio of IC50 for chloroquine-resistant Plasmodium falciparum Dd2 to IC50 for chloroquine-sensitive Plasmodium falciparum D10; assay type: functional
[4] = Selectivity index, ratio of IC50 for CHO cells to IC50 for chloroquine-sensitive Plasmodium falciparum D10; assay type: toxicity, cell-based; settings: hamster, read-out: Ratio IC50
Summary of the method: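 Computed as IC50 from the CHO MTT assay divided by IC50 from the D10 pLDH assay. Both IC50 values came from full dose-response curves, each run in triplicate on one occasion.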

[5] = system: CHO; assay: Cytotoxicity against CHO cells by MTT assay; assay type: cell-based; settings: Cricetulus griseus
Summary of the method: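 CHO cell growth and survival was read colorimetrically with MTT. Samples were diluted in complete medium on the day of testing as 10-fold serial dilutions to 6 concentrations (100 down to 0.001 µg/mL). Emetine served as reference. Tests were run in triplicate on one occasion. IC50 was obtained by non-linear dose-response curve fitting.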

Row | SMILES | IC50 [1] | IC50 [2] | Ratio IC50 [3] | selectivity ratio [4] | IC50 [5]
1 | CCN(CC)CCCCOc1cccc2cccnc12 | 49.2 µM | – | – | – | –
2 | CCN(CC)CCCCOc1ccc(Cl)c2cccnc12 | 17.2 µM | – | – | – | –
3 | CCN(CC)CCC(C)COc1cccc2cccnc12 (configuration not stated) | 100 µM | – | – | – | –
4 | CCN(CC)CCC(C)COc1c(Cl)cc(Cl)c2ccc(C)nc12 (configuration not stated) | 3.95 µM | 0.68 µM | 0.17 | 57 | 224 µM
5 | CCN(CC)CCC(C)COc1c(I)cc(Cl)c2cccnc12 (configuration not stated) | 13 µM | – | – | – | –
6 | CCN(CC)CCC(C)COc1c(I)cc(I)c2cccnc12 (configuration not stated) | 13.9 µM | – | – | – | –
7 | CCN(CC)CCCCOc1cccc2ncccc12 | 10.2 µM | – | – | – | –
8 | Clc1ccc(CNCCCCOc2ccc(Cl)c3cccnc23)cc1 | 9.99 µM | – | – | – | –
9 | Cc1ccc2c(Cl)cc(Cl)c(OCC(C)CCNCc3ccc(Cl)cc3)c2n1 (configuration not stated) | 2.44 µM | 0.26 µM | 0.11 | 2 | 4.11 µM
10 | CC(CCNCc1ccc(Cl)cc1)COc1c(I)cc(I)c2cccnc12 (configuration not stated) | 9.15 µM | – | – | – | –
11 | Clc1ccc(CNCCCCOc2ccc3ncccc3c2)cc1 | 7.29 µM | > 1 µM | – | 29 | 211 µM
12 | CC(CCNCc1ccc(Cl)cc1)COc1cccc2ncccc12 (configuration not stated) | 23.1 µM | – | – | – | –
13 | CCN(CC)CCC(C)Cc1cc(Cl)c2cccnc2c1O (configuration not stated) | 1.01 µM | 0.15 µM | 0.15 | 5 | 4.8 µM
14 | CC[C@H]1CN2CCc3cc(OC)c(OC)cc3[C@@H]2C[C@@H]1C[C@H]1NCCc2cc(OC)c(OC)cc21 [EMETINE] | – | – | – | – | 0.17 µM

Continued, in another order:

Row | IC50 [1] | SMILES | IC50 [2] | Ratio IC50 [3] | selectivity ratio [4] | IC50 [5]
15 | 9.02 µM | CCN(CC)CCCCOc1c(I)cc(Cl)c2cccnc12 | – | – | – | –
16 | 8.08 µM | CCN(CC)CCC(C)COc1c(Cl)cc(Cl)c2cccnc12 (configuration not stated) | – | – | – | –
17 | 8.65 µM | CCN(CC)CCC(C)COc1c(Br)cc(Br)c2cccnc12 (configuration not stated) | – | – | – | –
18 | 6.02 µM | CCN(CC)CCCCOc1ccc2ncccc2c1 | – | – | – | –
19 | 5.64 µM | CC(CCNCc1ccc(Cl)cc1)COc1cccc2cccnc12 (configuration not stated) | – | – | – | –
20 | 7.01 µM | Clc1ccc(CNCCCCOc2cccc3ncccc23)cc1 | – | – | 34 | 237 µM
